Measured values reported in paper PMC8897028 (Acta Pharmaceutica Sinica. B, 2021).
Where a chain is given by its changes, count along the chain named.

Columns and labels:
Type in all cases: cell-based
hTRPA1 = hTRPA1 (Homo sapiens, UniProt O75762); assay: whole-cell patch-clamp of TRPA1 currents in HEK293 cells; conditions: compound 50 μmol/L; current evoked by AITC 300 μmol/L
How it was run: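 Human channel cDNAs were transiently transfected into HEK293 cells with Lipofectamine 2000. EGFP-positive cells were recorded whole-cell 18 h later at 22–24 °C with ~4.0 MΩ fire-polished pipettes. Cells were held at 0 mV with 500-ms ramps from −100 to +100 mV every 2 s. Test compound in perfusion solution was co-applied with agonist, and average current inhibition was summarised; n = 4–6.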

mTRPV3 T636A = target: T1, mTRPV3 T636A (Mus musculus, UniProt Q8K424, T636A); assay: whole-cell patch-clamp of mTRPV3 T636A mutant in HEK293 cells; conditions: compound 50 μmol/L; 2-APB; compared with WT mTRPV3
T1 sequence (Q8K424 1-791 T636A): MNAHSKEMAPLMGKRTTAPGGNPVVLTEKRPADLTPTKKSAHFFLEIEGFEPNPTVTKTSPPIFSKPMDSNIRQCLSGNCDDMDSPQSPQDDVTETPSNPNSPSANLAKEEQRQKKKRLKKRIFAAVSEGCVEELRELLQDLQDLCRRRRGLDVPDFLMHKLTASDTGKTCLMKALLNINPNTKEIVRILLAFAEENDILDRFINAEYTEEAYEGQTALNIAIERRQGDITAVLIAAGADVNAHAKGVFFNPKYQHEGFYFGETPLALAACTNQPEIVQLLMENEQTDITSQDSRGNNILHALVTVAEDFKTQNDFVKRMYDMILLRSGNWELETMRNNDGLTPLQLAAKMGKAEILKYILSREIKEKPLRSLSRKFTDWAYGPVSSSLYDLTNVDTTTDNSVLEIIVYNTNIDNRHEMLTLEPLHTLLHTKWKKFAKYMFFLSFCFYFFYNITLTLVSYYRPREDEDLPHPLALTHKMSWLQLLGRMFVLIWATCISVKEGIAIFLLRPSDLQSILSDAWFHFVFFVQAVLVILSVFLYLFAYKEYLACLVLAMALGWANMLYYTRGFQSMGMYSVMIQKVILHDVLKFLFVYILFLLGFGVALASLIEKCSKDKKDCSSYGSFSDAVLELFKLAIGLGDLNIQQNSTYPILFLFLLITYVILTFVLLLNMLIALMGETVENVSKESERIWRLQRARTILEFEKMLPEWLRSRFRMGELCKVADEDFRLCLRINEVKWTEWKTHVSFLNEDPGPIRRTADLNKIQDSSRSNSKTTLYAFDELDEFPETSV
How it was run: (§1)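 Mouse Trpv3 point mutants were made by site-directed mutagenesis, sequence-verified, and transiently expressed in HEK293 cells alongside wild-type mTRPV3. Whole-cell ramp recordings (−100 to +100 mV, 500 ms, holding 0 mV) were made at 22–24 °C. Currents were activated by 2-APB, and inhibition by 50 μmol/L test compound in the presence of 2-APB was compared with wild type; n = 3–8.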

mTRPV3 T665A = target: T2, mTRPV3 T665A (Mus musculus, UniProt Q8K424, T665A); assay: whole-cell patch-clamp of mTRPV3 T665A mutant in HEK293 cells; conditions: compound 50 μmol/L; 2-APB; compared with WT mTRPV3
T2 sequence (Q8K424 1-791 T665A): T1 sequence (Q8K424 1-791 T636A) with A636T, T665A
How it was run: as §1

mTRPV3 H426A = target: T3, mTRPV3 H426A (Mus musculus, UniProt Q8K424, H426A); assay: whole-cell patch-clamp of mTRPV3 H426A mutant in HEK293 cells; conditions: compound 100 µmol/L; carvacrol 300 μmol/L
T3 sequence (Q8K424 1-791 H426A): T1 sequence (Q8K424 1-791 T636A) with H426A, A636T
How it was run: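 The sequence-confirmed site-directed mTRPV3 mutant was transiently expressed in HEK293 cells, and EGFP-positive cells were recorded whole-cell 18 h post-transfection. Cells were held at 0 mV with 500-ms ramps from −100 to +100 mV every 2 s, at 22–24 °C. Compounds were diluted in perfusion solution.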

hTRPA1, sequence (O75762 whole entry, the tested form may be a part): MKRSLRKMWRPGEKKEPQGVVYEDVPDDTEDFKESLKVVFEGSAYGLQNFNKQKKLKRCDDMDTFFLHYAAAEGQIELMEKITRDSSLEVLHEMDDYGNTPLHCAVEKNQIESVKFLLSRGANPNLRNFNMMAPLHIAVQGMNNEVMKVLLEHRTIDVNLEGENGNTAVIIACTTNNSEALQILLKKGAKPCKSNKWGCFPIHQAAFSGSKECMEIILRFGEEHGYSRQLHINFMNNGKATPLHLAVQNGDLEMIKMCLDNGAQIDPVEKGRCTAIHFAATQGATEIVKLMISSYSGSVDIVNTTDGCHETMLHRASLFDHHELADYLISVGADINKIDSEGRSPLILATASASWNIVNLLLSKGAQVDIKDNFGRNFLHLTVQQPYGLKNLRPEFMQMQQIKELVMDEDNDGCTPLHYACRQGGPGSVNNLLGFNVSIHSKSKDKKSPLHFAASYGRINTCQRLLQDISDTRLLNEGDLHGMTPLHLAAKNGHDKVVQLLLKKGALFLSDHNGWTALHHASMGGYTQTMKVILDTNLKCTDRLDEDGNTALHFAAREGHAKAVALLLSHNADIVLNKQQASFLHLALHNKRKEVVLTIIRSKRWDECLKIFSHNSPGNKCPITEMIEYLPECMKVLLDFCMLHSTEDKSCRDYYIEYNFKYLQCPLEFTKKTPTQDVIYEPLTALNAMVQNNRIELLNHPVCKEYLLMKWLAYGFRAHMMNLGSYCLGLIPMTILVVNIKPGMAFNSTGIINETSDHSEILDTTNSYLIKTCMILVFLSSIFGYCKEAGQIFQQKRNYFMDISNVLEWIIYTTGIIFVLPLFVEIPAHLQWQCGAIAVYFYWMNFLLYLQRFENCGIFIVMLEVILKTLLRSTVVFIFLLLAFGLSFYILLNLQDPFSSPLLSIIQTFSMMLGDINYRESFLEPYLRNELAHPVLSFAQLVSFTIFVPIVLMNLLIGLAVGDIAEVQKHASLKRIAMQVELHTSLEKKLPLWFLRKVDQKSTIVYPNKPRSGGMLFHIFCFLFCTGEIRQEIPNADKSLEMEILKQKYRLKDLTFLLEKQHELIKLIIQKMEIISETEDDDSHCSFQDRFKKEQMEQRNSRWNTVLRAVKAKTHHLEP

SMILES | inhibition of TRPA1 current (hTRPA1) | effect of mutation on compound-induced inhibition of mTRPV3 currents (mTRPV3 T636A) | effect of mutation on compound-induced inhibition of mTRPV3 currents (mTRPV3 T665A) | inhibition of carvacrol-mediated H426A mutant currents (mTRPV3 H426A)
O=C(/C=C/c1ccc(O)c(O)c1)O[C@@H]1[C@H](O)C[C@@](O)(C(=O)O)C[C@H]1OC(=O)/C=C/c1ccc(O)c(O)c1 [IAB, isochlorogenic acid B] | no inhibitory effect | markedly reduced | no obvious effect | markedly inhibited
O=C(/C=C/c1ccc(O)c(O)c1)O[C@@H]1C[C@](O)(C(=O)O)C[C@@H](OC(=O)/C=C/c2ccc(O)c(O)c2)[C@H]1O [IAA, isochlorogenic acid A] | no inhibitory effect | markedly reduced | no obvious effect | markedly inhibited
